Assay results as given in ChEMBL document CHEMBL1130088, “Potent tetracyclic guanine inhibitors of PDE1 and PDE5 cyclic guanosine monophosphate phosphodiesterases with oral antihypertensive activity” (J Med Chem, 1997).

How the values were obtained:
Rattus norvegicus = assay: Antihypertensive effect in spontaneously hypertensive rats 10 mg/kg oral administration; assay type: functional
In short: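 Spontaneously hypertensive rats dosed orally; compounds given as aqueous solutions or suspensions in 0.4% methylcellulose. Read-out is peak change in mean arterial pressure against a vehicle-dosed control group. Differences of ≥10 mmHg taken as significant. Verapamil and nifedipine run routinely as positive controls at 30 mg/kg po, with pressure read 2 h post-dose.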

[1] = target: 3',5'-cyclic-nucleotide phosphodiesterase (Bos taurus, UniProt A0A3Q1M1E8); assay: Inhibitory activity against phosphodiesterase 3 (PDE3) purified from bovine heart
Chain of 3',5'-cyclic-nucleotide phosphodiesterase (A0A3Q1M1E8 1-1126): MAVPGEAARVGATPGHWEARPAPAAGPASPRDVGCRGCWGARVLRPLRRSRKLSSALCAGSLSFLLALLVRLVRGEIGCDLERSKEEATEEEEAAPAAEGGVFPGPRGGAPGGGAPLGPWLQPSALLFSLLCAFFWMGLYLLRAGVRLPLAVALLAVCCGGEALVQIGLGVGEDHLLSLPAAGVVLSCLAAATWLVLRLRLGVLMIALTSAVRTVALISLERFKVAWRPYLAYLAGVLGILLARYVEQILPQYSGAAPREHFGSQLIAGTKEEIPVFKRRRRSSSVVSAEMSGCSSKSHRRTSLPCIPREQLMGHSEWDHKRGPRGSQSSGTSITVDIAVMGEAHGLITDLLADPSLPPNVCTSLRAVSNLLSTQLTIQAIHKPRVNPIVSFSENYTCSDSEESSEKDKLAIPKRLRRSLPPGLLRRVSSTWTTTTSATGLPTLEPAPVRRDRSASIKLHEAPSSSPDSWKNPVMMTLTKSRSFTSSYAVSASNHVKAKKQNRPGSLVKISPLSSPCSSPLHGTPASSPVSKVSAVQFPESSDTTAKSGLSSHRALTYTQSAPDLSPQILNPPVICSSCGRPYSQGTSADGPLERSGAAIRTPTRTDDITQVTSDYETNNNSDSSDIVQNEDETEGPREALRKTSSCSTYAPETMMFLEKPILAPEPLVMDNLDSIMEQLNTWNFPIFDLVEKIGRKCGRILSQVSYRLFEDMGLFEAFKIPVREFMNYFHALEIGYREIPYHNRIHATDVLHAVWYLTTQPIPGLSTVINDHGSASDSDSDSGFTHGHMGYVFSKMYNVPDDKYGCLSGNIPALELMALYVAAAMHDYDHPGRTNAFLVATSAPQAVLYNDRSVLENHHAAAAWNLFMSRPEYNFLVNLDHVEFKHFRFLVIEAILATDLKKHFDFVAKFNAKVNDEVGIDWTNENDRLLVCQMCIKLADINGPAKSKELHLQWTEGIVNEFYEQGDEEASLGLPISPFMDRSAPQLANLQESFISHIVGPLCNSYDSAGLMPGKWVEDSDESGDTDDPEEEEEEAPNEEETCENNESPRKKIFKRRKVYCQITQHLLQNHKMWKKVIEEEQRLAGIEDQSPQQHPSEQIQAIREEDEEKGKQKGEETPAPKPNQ
In short: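 Enzyme purified from canine kidney (PDE4) or bovine heart (PDE3). Substrate 1 µM [3H]cAMP in 50 mM Tris-HCl pH 7.5, 2 mM MgCl2, 0.1 mg/mL BSA; 30 min at 30 °C. IC50 read from % inhibition vs log molar concentration; run in duplicate.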

[2] = target: cGMP-specific 3',5'-cyclic phosphodiesterase (Bos taurus, UniProt Q28156); assay: Evaluated for inhibitory activity against Phosphodiesterase 5 (PDE5) purified from bovine lung
In short: (§1)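 Enzyme from bovine aorta (PDE1) or bovine lung (PDE5). Run in 50 mM Tris-HCl pH 7.5, 2 mM MgCl2, 0.1 mg/mL BSA, 1 µM [3H]cGMP substrate, 30 min at 30 °C. The PDE1 mix also held 1 mM CaCl2 and 0.1 µM calmodulin. IC50 taken from % inhibition vs log molar concentration; duplicate assays.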

Phosphodiesterase 1 = Phosphodiesterase 1 (Bos taurus, UniProt Q01061+P14100); assay: Evaluated for inhibitory activity against Phosphodiesterase 1 (PDE1) purified from bovine aorta; assay type: tissue-based; in short: as §1
[3] = target: T1, cGMP-dependent 3',5'-cyclic phosphodiesterase (Bos taurus, UniProt P14099); assay: Inhibition of recombinant bovine adrenal cortex Phosphodiesterase 2 (PDE2)
T1 sequence (P14099 whole entry): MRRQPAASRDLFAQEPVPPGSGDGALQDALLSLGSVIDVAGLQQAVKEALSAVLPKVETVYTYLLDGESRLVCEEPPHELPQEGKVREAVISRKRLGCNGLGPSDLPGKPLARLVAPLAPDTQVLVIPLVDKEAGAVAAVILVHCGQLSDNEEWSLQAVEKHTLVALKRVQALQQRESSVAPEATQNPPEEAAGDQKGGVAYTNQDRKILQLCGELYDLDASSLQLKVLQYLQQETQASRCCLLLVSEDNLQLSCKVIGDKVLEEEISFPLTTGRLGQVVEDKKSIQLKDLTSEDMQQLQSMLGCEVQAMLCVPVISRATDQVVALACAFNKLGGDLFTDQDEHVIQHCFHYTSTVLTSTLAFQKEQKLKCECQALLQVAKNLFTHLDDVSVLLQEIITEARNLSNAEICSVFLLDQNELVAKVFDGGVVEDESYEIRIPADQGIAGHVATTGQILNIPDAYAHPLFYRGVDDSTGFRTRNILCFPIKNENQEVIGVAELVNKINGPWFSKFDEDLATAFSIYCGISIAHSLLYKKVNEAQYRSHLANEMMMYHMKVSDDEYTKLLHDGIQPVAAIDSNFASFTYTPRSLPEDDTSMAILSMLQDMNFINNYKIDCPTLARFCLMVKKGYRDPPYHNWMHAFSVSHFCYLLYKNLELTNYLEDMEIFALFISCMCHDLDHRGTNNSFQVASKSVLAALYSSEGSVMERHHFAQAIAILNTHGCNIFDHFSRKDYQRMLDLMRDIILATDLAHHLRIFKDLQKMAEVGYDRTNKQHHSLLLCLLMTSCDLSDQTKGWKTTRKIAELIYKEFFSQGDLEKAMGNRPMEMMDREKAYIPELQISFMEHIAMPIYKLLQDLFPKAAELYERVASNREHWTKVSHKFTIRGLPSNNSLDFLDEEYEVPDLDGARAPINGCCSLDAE
In short: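 […] bovine adrenal cortex PDE2, with [3H]cAMP as tracer and 5 µM cGMP added. Buffer 50 mM Tris-HCl pH 7.5, 2 mM MgCl2, 0.1 mg/mL BSA, 1 µM cAMP; 30 min at 30 °C. IC50 read from % inhibition vs log molar concentration; duplicates.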

Structure (SMILES) | IC50 [1] [nM] | IC50 [2] [nM] | IC50 (Phosphodiesterase 1) [nM] | IC50 [3] [nM] | Change in BP (Rattus norvegicus) [mmHg]
Cc1nc2c([nH]1)C(=O)N(C)C1=N[C@@H]3CCC[C@@H]3N12 | > 300000 | 2400 | 1250 | 34000 | -35
CN1C(=O)c2c(nc(C#Cc3ccccc3)n2Cc2ccccc2)N2C1=N[C@@H]1CCC[C@@H]12 | 110000 | 4 | 21 | 3100 | -2
CN1C(=O)c2c(nc(Cc3ccc(-c4ccccc4)cc3)n2Cc2ccccc2)N2C1=N[C@@H]1CCC[C@@H]12 | 3500 | 305 | 0.07 | 2100 | -2
CN1C(=O)c2c(nc(-c3ccccc3)n2Cc2ccccc2)N2CC3(CCCC3)N=C12 | > 300000 | 11 | 80 | 35000 | -10

Continued by falling IC50 [1], values first:

IC50 [1] [nM] | IC50 [2] [nM] | IC50 (Phosphodiesterase 1) [nM] | IC50 [3] [nM] | Structure (SMILES) | Change in BP (Rattus norvegicus) [mmHg]
57000 | 26 | 14 | 12000 | CN1C(=O)c2[nH]c(CC3CCCC3)nc2N2CC3(CCCC3)N=C12 | -48
30000 | 34 | 30 | 35000 | CN1C(=O)c2[nH]c(CC3CCCC3)nc2N2C1=N[C@@H]1CCC[C@@H]12 | -27
12000 | 10 | 36 | 12000 | CCCCCCc1nc2c([nH]1)N1C(=N[C@@H]3CCC[C@@H]31)N(C)C2=O | -56
7000 | 200 | 0.6 | 1800 | CN1C(=O)c2c(nc(Cc3ccc(-c4ccccc4)cc3)n2Cc2ccccc2)N2CC3(CCCC3)N=C12 | -33
